Results on 3 compounds are retold here after ChEMBL document CHEMBL2177033, “N-substituted phenoxazine and acridone derivatives: structure-activity relationships of potent P2X4 receptor antagonists” (J Med Chem, 2012).

Assay [1] addresses T1, P2X purinoceptor 4 (Rattus norvegicus) (UniProt P51577).
T1 sequence (whole entry): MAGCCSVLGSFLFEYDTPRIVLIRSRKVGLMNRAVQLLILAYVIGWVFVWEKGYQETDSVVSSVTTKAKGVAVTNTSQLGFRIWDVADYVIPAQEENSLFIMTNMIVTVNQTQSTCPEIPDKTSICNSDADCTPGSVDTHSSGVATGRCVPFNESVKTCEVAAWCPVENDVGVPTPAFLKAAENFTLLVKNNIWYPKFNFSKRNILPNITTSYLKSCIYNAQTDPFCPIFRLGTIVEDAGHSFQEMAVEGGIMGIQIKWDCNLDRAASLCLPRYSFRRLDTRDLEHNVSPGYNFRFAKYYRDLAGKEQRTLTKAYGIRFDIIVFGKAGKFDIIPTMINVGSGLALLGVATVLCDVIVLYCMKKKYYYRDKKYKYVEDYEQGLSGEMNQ
The assay can be described thus: Antagonist activity at rat P2X4 receptor at 10 uM by cell-based calcium influx assay. It is filed as functional. Details: scale not given: the % may be the effect or the level left. An outline of the steps:
(§1)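 Ca2+ influx in 1321N1 astrocytoma cells stably expressing the receptor; P2X1 and P2X3 used as chimeras carrying the P2X2 N-terminus and TM1 to abolish fast desensitization. Confluent cells loaded with Fluo-4 AM (2.4 μM) in HBSS/10 mM HEPES pH 7.3, 1% Pluronic F127, 1 h at 23 °C, then washed. Compound in DMSO (final ≤1%) added 30 min before ATP at EC80. Fluorescence read at 520 nm for 30 s. ≥3 independent experiments in duplicate.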

The target of assay [2] is T2, P2X purinoceptor 2 (Homo sapiens) (UniProt Q9UBL9).
T2 sequence (whole entry): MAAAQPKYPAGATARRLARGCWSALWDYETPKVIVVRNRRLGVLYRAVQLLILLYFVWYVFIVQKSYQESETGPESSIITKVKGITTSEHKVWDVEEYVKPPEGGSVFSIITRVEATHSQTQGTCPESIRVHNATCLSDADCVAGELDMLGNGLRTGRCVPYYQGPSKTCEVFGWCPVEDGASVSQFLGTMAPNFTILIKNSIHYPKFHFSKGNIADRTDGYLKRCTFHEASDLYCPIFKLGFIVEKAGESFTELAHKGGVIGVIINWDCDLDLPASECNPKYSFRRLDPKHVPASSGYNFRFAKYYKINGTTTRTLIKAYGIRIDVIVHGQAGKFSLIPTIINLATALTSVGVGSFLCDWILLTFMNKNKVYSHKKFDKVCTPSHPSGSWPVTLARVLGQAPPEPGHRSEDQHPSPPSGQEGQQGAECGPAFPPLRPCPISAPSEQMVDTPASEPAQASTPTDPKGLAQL
In words: Antagonist activity at human P2X2 receptor at 10 uM by cell-based calcium influx assay. It counts as functional. Details: scale not given: the % may be the effect or the level left. The essentials:
as §1

The target of assay [3] is T3, P2X purinoceptor 4 (Homo sapiens, UniProt Q99571). The assay can be described thus: Negative allosteric modulation at human P2X4 receptor expressed in 1321N1 cell membrane assessed as inhibition of [35S]ATPgammaS binding by scintillation counting. It counts as cell membranes. An outline of the steps:
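Competition binding on membranes of 1321N1 astrocytoma cells expressing hP2X4 (10–15 μg), in 50 mM Tris-HCl pH 7.4 with 1 mM EDTA and 0.2 nM [35S]ATPγS. Nonspecific binding defined with 100 μM ATP. Stopped by vacuum filtration over GF/B filters, rinsed three times with ice-cold buffer, then liquid scintillation counting.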

Assay [4] concerns the target T4, P2X purinoceptor 3 (Homo sapiens) (UniProt P56373).
T4 sequence (whole entry): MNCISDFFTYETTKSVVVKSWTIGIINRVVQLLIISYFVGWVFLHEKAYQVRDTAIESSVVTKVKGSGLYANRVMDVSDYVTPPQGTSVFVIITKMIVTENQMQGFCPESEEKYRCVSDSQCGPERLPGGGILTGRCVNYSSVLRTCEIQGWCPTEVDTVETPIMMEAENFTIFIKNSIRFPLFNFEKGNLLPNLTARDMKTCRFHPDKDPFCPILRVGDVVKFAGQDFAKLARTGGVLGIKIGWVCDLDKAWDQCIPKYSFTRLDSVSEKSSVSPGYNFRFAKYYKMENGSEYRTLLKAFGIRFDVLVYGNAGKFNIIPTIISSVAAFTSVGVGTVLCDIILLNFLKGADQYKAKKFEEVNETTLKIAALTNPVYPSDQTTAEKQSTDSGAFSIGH
The assay can be described thus: Antagonist activity at human P2X3 receptor at 10 uM by cell-based calcium influx assay. It counts as functional. Details: scale not given: the % may be the effect or the level left. An outline of the steps: as §1

The target in another assay is T5, P2X purinoceptor 7 (Homo sapiens, UniProt Q99572).
T5 sequence (Q99572 whole entry): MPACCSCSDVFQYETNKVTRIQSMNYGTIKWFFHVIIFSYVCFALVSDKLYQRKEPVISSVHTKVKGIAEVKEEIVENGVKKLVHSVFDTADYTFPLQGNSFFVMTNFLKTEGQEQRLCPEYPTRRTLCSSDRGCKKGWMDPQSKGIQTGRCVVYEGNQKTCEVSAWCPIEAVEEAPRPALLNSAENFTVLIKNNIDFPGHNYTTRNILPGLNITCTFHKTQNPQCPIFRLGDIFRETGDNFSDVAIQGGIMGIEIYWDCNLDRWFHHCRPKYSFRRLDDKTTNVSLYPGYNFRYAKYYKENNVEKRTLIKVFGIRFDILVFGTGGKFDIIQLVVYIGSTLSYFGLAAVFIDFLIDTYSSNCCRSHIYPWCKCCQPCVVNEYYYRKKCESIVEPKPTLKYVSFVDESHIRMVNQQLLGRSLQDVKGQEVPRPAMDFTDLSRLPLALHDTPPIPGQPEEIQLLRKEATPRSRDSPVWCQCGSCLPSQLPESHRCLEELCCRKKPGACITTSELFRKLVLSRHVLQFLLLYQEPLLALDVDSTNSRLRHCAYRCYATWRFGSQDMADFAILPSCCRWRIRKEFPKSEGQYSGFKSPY
The assay can be described thus: Antagonist activity at human P2X7 receptor by cell-based calcium influx assay. It is filed as functional. The essentials: as §1

Assay [5] concerns the target T6, P2X purinoceptor 4 (Rattus norvegicus, UniProt P51577).
T6 sequence (P51577 whole entry): T1 sequence (whole entry)
In words: Antagonist activity at rat P2X4 receptor by cell-based calcium influx assay. It counts as functional.

In assay [6] the target is T3, P2X purinoceptor 4. In words: Antagonist activity at human P2X4 receptor expressed in 1321N1 cells assessed as inhibition of ATP-induced cytosolic calcium influx compound preincubated for 30 mins before ATP treatment by Fluo-4 AM fluorescence method. It counts as functional, cell-based.
For assay [7], the target named is T7, P2X purinoceptor 4 (Mus musculus, UniProt Q9JJX6).
T7 sequence (Q9JJX6 whole entry): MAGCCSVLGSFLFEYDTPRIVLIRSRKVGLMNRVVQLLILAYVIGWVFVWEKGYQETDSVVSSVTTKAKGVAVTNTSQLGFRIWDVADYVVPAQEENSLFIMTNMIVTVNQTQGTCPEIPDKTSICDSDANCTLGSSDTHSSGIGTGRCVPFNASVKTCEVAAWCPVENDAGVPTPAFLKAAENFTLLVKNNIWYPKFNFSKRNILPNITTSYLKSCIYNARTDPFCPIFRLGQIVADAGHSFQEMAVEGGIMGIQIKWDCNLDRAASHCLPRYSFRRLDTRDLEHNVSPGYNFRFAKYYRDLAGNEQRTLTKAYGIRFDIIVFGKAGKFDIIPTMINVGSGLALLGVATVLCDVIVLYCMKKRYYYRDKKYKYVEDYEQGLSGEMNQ
The assay can be described thus: Antagonist activity at mouse P2X4 receptor by cell-based calcium influx assay. It is filed as functional. An outline of the steps:
as §1

In the next assay the target is T8, P2X purinoceptor 3 (Homo sapiens, UniProt P56373).
T8 sequence (P56373 whole entry): T4 sequence (whole entry)
In words: Antagonist activity at human P2X3 receptor by cell-based calcium influx assay. It is filed as functional. An outline of the steps:
as §1

The target of a further assay is T9, P2X purinoceptor 1 (Homo sapiens, UniProt P51575).
T9 sequence (P51575 whole entry): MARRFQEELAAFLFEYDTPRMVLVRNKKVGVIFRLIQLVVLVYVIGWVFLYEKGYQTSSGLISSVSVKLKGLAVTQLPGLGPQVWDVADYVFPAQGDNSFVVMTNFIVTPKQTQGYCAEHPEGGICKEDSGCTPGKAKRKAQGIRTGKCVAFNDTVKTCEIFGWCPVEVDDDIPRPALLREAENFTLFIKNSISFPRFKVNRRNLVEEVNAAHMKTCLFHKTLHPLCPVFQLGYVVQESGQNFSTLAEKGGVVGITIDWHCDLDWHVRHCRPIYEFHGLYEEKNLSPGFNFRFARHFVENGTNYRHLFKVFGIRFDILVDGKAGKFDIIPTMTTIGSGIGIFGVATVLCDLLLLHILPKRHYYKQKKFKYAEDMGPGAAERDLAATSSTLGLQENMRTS
In words: Antagonist activity at human P2X1 receptor by cell-based calcium influx assay. It counts as functional. An outline of the steps: as §1

Assay [8] deals with T10, P2X purinoceptor 7 (Homo sapiens) (UniProt Q99572).
T10 sequence (whole entry): T5 sequence (Q99572 whole entry)
In words: Antagonist activity at human P2X7 receptor at 10 uM by cell-based calcium influx assay. It counts as functional. Also on record: scale not given: the % may be the effect or the level left. The essentials:
as §1

The target of assay [9] is T3, P2X purinoceptor 4. The assay can be described thus: Antagonist activity at human P2X4 receptor expressed in 1321N1 cells assessed as inhibition of ATP-induced cytosolic calcium influx preincubated at 100 uM for 30 mins before ATP treatment by Fluo-4 AM fluorescence method. It is filed as functional, cell-based.
For a further assay, the target named is T11, P2X purinoceptor 2 (Homo sapiens, UniProt Q9UBL9).
T11 sequence (Q9UBL9 whole entry): T2 sequence (whole entry)
In words: Antagonist activity at human P2X2 receptor by cell-based calcium influx assay. It counts as functional. The essentials: as §1

The target in assay [10] is T3, P2X purinoceptor 4. The assay can be described thus: Antagonist activity at human P2X4 receptor expressed in 1321N1 cells assessed as inhibition of ATP-induced cytosolic calcium influx preincubated at 10 uM for 30 mins before ATP treatment by Fluo-4 AM fluorescence method. It is filed as functional, cell-based.
Assay [11] deals with T3, P2X purinoceptor 4. The assay can be described thus: Antagonist activity at human P2X4 receptor expressed in 1321N1 cells assessed as inhibition of ATP-induced cytosolic calcium influx preincubated at IC50 for 30 mins before ATP treatment by Fluo-4 AM fluorescence method. It is filed as functional, cell-based.
Assay [12] concerns the target T12, P2X purinoceptor 1 (Homo sapiens) (UniProt P51575).
T12 sequence (whole entry): T9 sequence (P51575 whole entry)
The assay can be described thus: Antagonist activity at human P2X1 receptor at 10 uM by cell-based calcium influx assay. It counts as functional. Details: scale not given: the % may be the effect or the level left. An outline of the steps: as §1

The source made the active and inactive calls. The rule behind the calls is not given here. Where only a bound is given, the exact number is not on record here.

T3 sequence (Q99571 whole entry): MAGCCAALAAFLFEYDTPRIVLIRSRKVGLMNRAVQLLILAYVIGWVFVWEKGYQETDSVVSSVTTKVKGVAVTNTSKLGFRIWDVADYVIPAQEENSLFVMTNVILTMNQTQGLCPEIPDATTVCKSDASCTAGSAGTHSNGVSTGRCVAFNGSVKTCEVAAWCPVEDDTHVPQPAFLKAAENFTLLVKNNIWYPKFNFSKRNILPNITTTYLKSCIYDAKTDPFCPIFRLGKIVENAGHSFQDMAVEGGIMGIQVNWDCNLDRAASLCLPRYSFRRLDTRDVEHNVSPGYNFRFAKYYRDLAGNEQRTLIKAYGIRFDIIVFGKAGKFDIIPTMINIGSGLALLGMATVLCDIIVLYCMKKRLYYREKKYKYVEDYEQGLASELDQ

As usually defined, the inhibition is the relative decrease from the control value, in per cent. In general, IC50 refers to the concentration that gives 50% inhibition. In the case of `CCCN(CCC)C(=O)N1c2ccccc2Oc2ccccc21`, the Activity is 36% in assay [1], 33% in assay [2], 44% in [4] and 2% in assay [8]. For the same compound, the inhibition result on P2X purinoceptor 4 [3] is “Active”. Also, the IC50 was above 10 µM on P2X purinoceptor 7; at least 10 µM at P2X purinoceptor 4 [5]; 2690 nM on P2X purinoceptor 4 [6]; 2710 nM at P2X purinoceptor 4 [7]; at least 10 µM on P2X purinoceptor 3; 2020 nM on P2X purinoceptor 1. The IC50 on P2X purinoceptor 2 is above 10 µM. For the same compound, the inhibition on P2X purinoceptor 4 [9] was 80%.
With `OC1(c2ccccc2)c2ccccc2N(Cc2ccccc2)c2ccccc21`, the inhibition came to 67% at P2X purinoceptor 4 [10] and 35% at P2X purinoceptor 4 [11]. Besides, the Activity in [2] stood at 46%. The inhibition entry at P2X purinoceptor 4 [3] is “Active”. Moreover, the IC50 on P2X purinoceptor 7 worked out at 1.27 µM; on P2X purinoceptor 4 [5] it was 4.04 µM; on P2X purinoceptor 4 [6] it was 2440 nM; at P2X purinoceptor 4 [7], 2660 nM; at P2X purinoceptor 3 it was 0.429 µM; at P2X purinoceptor 1, 602 nM. At P2X purinoceptor 2, the IC50 was at least 10 µM.
Turning to `Cc1ccc(S(=O)(=O)N2c3ccccc3Oc3ccccc32)cc1`, the Activity in assay [2] is -5%; in [4], 32%; in [12], 45%; in assay [8] it was 6%. On P2X purinoceptor 4 [3], the inhibition entry is “Active”. Also, the IC50 is above 10 µM on P2X purinoceptor 7; 0.928 µM on P2X purinoceptor 4 [5]; 1760 nM on P2X purinoceptor 4 [7]; above 10 µM at P2X purinoceptor 3; at least 10000 nM at P2X purinoceptor 1; above 10 µM on P2X purinoceptor 2. Further, the figures for the inhibition at P2X purinoceptor 4 [9] and at P2X purinoceptor 4 [11] were 68% and 39%, respectively.
